tolC growth inh = growth inhibitors of E. coli BW25113 tolC mutant; hit rate 2.2% among 65,000; OD615; growth inhibition, % at 10 µM (by protocol);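 active means growth inhibition at or above a cutoff equal to the mean over every tested compound plus 3 SD, cut at about 60% in these data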;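 further: growth measured after 20 h incubation at 37 °C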
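Test system: E. coli BW25113 ΔtolC::kan bacteria | Medium: Kanamycin-containing LB broth (50 µg/mL) | Dosing: One dose of 10 µM final | Times: 20 h incubation with compound, 37 °C | Detection: Optical density read at 615 nm | Read-out basis: Percent growth inhibition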
PostGolgi ctrl = yeast control strain growth, post-Golgi counter-screen. inhibition, % at 10 µM. efflux-deficient yeast background strain, growth absorbance A615, 16 h. hit rate 5% among 98,000
E coli WT exp = blocks growth of wild type E. coli BW25113; OD600 absorbance; hit rate 0.15% among 98,000; AID 710; growth inhibition, % at 100 µM;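 active means growth inhibition above about 50% at one test dose, limit read from the data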;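 further: growth measured after 20 h incubation at 37 °C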
Cav3 T inh = blocks human Cav3.2 T-type calcium channel | Cav3.2-expressing cells, Fluo-4 calcium fluorescence FDSS; hits give low values | AID 449739 | B-score at 10 µM | hit rate 4% among 100,000;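 active means single-dose well whose peak fluorescence ratio is a statistical outlier from its plate by either plate-standardised score or position-corrected B-score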
Target sequence (O95180 whole entry, looked up): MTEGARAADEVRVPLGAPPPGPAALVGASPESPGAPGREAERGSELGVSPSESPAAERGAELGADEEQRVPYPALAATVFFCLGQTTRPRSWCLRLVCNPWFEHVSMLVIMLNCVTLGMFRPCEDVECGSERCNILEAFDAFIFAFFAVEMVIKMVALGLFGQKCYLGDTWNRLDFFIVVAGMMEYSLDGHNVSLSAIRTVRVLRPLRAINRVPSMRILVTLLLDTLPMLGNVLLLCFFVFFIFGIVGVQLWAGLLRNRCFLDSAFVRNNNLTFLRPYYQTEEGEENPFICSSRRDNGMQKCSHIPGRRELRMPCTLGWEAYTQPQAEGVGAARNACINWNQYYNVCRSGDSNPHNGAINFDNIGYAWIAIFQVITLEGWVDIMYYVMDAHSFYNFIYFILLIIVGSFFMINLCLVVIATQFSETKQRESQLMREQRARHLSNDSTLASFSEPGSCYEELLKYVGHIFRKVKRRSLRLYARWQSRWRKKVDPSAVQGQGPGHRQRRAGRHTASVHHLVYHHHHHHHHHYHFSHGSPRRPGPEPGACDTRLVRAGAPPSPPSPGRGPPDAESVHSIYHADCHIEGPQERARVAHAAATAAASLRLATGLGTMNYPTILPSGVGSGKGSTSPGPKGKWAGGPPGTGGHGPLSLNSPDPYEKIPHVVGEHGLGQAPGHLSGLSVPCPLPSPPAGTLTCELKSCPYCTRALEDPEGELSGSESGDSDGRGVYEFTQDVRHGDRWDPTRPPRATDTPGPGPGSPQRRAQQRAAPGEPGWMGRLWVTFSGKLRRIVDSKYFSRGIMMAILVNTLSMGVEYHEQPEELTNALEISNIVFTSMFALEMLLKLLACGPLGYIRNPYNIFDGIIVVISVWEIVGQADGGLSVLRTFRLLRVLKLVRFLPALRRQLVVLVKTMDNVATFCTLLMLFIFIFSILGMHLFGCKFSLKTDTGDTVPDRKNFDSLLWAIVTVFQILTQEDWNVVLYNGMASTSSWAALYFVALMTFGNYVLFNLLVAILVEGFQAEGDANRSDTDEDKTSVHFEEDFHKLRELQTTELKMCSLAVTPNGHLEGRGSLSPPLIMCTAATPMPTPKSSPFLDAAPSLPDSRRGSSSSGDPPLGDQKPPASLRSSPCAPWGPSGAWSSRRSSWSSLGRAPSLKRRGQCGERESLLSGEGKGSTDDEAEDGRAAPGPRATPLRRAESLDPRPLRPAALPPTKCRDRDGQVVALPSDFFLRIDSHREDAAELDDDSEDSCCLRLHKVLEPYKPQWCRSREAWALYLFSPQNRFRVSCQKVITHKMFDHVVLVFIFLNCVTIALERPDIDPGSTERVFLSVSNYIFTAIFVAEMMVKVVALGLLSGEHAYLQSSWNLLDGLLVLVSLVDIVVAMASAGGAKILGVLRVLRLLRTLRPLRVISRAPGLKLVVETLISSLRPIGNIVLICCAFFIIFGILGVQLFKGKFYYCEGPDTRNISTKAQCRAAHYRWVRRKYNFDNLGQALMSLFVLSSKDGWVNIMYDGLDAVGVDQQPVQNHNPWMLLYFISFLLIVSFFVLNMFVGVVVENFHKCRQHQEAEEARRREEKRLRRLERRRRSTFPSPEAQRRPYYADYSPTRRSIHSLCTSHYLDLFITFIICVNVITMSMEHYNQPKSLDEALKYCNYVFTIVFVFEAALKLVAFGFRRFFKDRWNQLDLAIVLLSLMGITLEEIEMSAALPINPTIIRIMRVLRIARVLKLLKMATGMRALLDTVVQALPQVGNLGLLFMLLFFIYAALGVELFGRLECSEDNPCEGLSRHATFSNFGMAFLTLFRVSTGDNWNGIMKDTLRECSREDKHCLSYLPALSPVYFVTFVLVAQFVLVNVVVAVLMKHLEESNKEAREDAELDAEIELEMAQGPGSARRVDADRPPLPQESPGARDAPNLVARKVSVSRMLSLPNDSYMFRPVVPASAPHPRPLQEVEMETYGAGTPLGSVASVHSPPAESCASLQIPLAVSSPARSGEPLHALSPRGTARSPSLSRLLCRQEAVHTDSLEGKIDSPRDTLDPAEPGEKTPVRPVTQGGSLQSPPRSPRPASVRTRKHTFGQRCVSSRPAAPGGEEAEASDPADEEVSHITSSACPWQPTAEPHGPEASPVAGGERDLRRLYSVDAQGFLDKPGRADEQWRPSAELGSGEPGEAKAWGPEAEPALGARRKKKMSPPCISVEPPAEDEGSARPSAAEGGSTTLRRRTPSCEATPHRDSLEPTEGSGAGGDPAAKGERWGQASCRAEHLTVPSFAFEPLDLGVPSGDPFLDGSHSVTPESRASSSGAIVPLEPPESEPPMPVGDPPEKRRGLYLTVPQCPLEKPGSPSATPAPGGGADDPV
PostGolgi yeast = growth inhibition of a yeast mutant, post-Golgi transport screen; inhibition, % at 10 µM; post-Golgi transport phenotypic cell assay; hit rate 0.9% among 98,000;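 further: yeast cells grown in 1536-well plates; yeast grown about 18 h at 30C before absorbance read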
Of the large screens only hits and unclear results are named; the others gave an inactive call. Hits are enriched below; roughly 8.4% of the tested compounds scored in any of these assays. Unless noted, no stated cut-off is given here; in the data, active means inhibition above about 30%; inactive means the rest.

CC(C)Sc1nc(N)nc(-c2cccs2)c1C#N	PostGolgi ctrl 80 (no result: tolC growth inh, Cav3 T inh)
O=C(Nc1ccc(Oc2ccccc2)cc1)C1CCCN(c2ncccn2)C1 (stereo not drawn)	none (no result: Cav3 T inh)
CCN1CCCC1CN(Cc1cc2ccc(C)c(C)c2[nH]c1=O)C(=O)Nc1ccccc1OC (stereo not drawn)	none
c1ccc(CSc2nnc(-c3cccs3)n2Cc2ccco2)cc1	tolC growth inh 96 (no result: PostGolgi ctrl, E coli WT exp, PostGolgi yeast)
O=C(CN1CCN(c2nc(-c3ccc(F)cc3)cs2)CC1)NCc1ccc2c(c1)OCO2	tolC growth inh 80
FC(F)(F)c1nnc(-c2ccccc2)nc1Oc1ccc(Cl)cc1Cl	PostGolgi ctrl 34 (no result: tolC growth inh, Cav3 T inh)
CCn1c(CCC(=O)Nc2nc3c(s2)CCCC3)nc2cc(S(=O)(=O)N(C)C)ccc21	PostGolgi ctrl 33.0
Cc1nn(-c2ccc(F)cc2)c2nc(N)c(C#N)c(-c3cccs3)c12	none
CC1CCCCN1S(=O)(=O)c1ccc(NC(=O)CSc2nnnn2C)cc1 (stereo not drawn)	none (no result: Cav3 T inh)
COc1ccccc1NC(=O)NS(=O)(=O)c1ccc(C)cc1	none (no result: tolC growth inh)
CN(c1ccc(C(=O)NC2CC2)cc1)S(=O)(=O)c1ccccc1	none
O=C(CC1CCCCC1)c1c(O)c2ccccc2oc1=O	tolC growth inh 100, Cav3 T inh -7.6
CCOC(=O)c1c(NC(=O)CSc2nc3cccnc3n2C)sc(C(C)=O)c1C	PostGolgi ctrl 36.5
CC(=O)Nc1ccc(NC(=O)C(C)OC(=O)CCC(=O)c2ccc(F)cc2)cc1 (stereo not drawn)	none (no result: tolC growth inh)
Cc1cc(C)nc(/N=c2/ssnc2Cl)c1	PostGolgi ctrl 54, PostGolgi yeast 64
Cc1ccccc1N(C(=O)c1cccs1)c1nc2ccccc2s1	PostGolgi ctrl 35 (no result: tolC growth inh, Cav3 T inh)
Cc1ccc(C)c(SCC(=O)Nc2nnc(-c3ccccc3)o2)c1	tolC growth inh 100
CC1(C)CC(=O)C2=C(C1)N(c1ccccc1)C(=O)CC2c1ccsc1 (stereo not drawn)	none (no result: tolC growth inh)
COc1ccc(Cn2nnnc2C(c2cc3ccc(OC)cc3[nH]c2=O)N2CCC(C)CC2)cc1 (stereo not drawn)	none (no result: tolC growth inh)
Cc1cccc(C(=O)N2CCN(c3ccc([N+](=O)[O-])c(N4CCOCC4)c3)CC2)c1	Cav3 T inh 3.7 (no result: tolC growth inh)
O=C(CSc1nc2ccccc2o1)NCc1n[nH]c(=O)c2ccccc12	none (no result: Cav3 T inh)
NC(=O)C1CCN(C(c2ccccc2)c2nnnn2C2CCCC2)CC1 (stereo not drawn)	none (no result: tolC growth inh, PostGolgi ctrl, E coli WT exp, PostGolgi yeast)
COc1ccc(-c2nnc(NC(=O)c3cc(Cl)ccc3Cl)o2)cc1	tolC growth inh 98, Cav3 T inh -5.2
CCOc1ccc(NS(=O)(=O)c2ccc3[nH]cc(C(=O)NCC4CCCO4)c(=O)c3c2)cc1 (stereo not drawn)	none
COC(=O)c1cc(Br)c(=O)n(-c2ccc(F)cc2)c1	none (no result: tolC growth inh)
C=CCc1c(C)nc(C)nc1N/N=C/c1ccc(N(C)C)cc1	none (no result: tolC growth inh)
O=C(CCN1C(=O)c2ccccc2C1=O)N1CCN(c2ccccc2)CC1	none
CCc1ccccc1N(CC)C(=O)CCc1nc(-c2ccc(C)cc2)no1	tolC growth inh 95
O=C(COC(=O)c1cccc(S(=O)(=O)N2CCc3ccccc3C2)c1)NCc1ccco1	PostGolgi ctrl 43 (no result: Cav3 T inh)
COc1ccccc1NC(=O)CSc1nc(C)c2c(c1C#N)CCCC2	none (no result: tolC growth inh)
O=C(NCc1cccs1)C1CC(=O)N(c2ccc(F)cc2)C1 (stereo not drawn)	none
CC1(C)OC(=O)N(Cc2ccco2)C1(C)O (stereo not drawn)	none
C=CCn1c(NC(=O)c2ccccc2Cl)c(C#N)c2nc3ccccc3nc21	tolC growth inh 84, Cav3 T inh -7
O=C1CC(C(=O)Nc2ccccc2)N=C(N2CCCCC2)N1 (stereo not drawn)	PostGolgi ctrl 31
Cc1ccc(CN2CCN(CC(=O)NCc3ccc(Cl)cc3)C2=O)cc1	Cav3 T inh -4
COc1ccccc1NC(=O)N(Cc1ccco1)Cc1cc2ccc(C)c(C)c2[nH]c1=O	PostGolgi ctrl 41.1, Cav3 T inh -6.71
COc1ccc(NC(=O)CN2CCN(c3nc(-c4cccc(OC)c4)cs3)CC2)cc1	none (no result: tolC growth inh, PostGolgi ctrl, E coli WT exp, PostGolgi yeast)
Cc1occc1-c1nnc(SCC(=O)NCCc2ccccc2)n1Cc1ccccc1	Cav3 T inh -5
CCN1CCCC1CNC(=O)Cn1cnc2sc(C)c(S(=O)(=O)N3CCC(C)CC3)c2c1=O (stereo not drawn)	none (no result: PostGolgi ctrl, E coli WT exp, PostGolgi yeast)
CCCCn1c(-c2ccc([N+](=O)[O-])cc2)n[nH]c1=S	none (no result: tolC growth inh)
Cc1ccc(NC(=O)N(Cc2ccco2)Cc2cc3cc(C)cc(C)c3nc2Cl)cc1	none (no result: tolC growth inh, Cav3 T inh)
Cc1cccc(-c2nnc(SCc3nc4ccccc4[nH]3)n2Cc2ccco2)c1	Cav3 T inh -4.8
CCCn1c(=O)c2ccccc2n2c(SCc3c(C(=O)OCC)oc4ccccc34)nnc12	PostGolgi ctrl 50.9
CCN(CC)S(=O)(=O)c1cccc(-c2nnc(SCCCC(=O)c3ccc(F)cc3)o2)c1	Cav3 T inh -4.7
CCOC(=O)N1CCN(C(=O)CCCn2nc(C)c3sc4ccccc4c3c2=O)CC1	none
COc1ccc(S(=O)(=O)NCC(=O)N(CC(=O)NCC2CCCO2)c2cc(C)ccc2C)cc1 (stereo not drawn)	none
c1ccc2c(c1)OCC(c1csc3ncnc(N4CCCC4)c13)O2 (stereo not drawn)	Cav3 T inh -5.08 (no result: tolC growth inh)
COc1cc(NC(=O)c2ccc(Br)o2)c(C(=O)O)cc1OC	none
Cc1ccc(C(=O)NCCSC2CCCCC2)cc1S(=O)(=O)Nc1ccccc1	Cav3 T inh -3.8 (no result: tolC growth inh)
CCC(=O)Nc1ccc(Cl)c(NC(=O)C(C)C)c1	none
COc1ccc(CN(C#N)c2nc(SC)nc(N(C)C)n2)cc1	PostGolgi ctrl 40.5
CC(C)(C)[C@@H]1C=C(C(=O)N2CCN(Cc3ccc4c(c3)OCO4)CC2)O[C@H](OCc2ccc(CO)cc2)C1	none (no result: tolC growth inh, PostGolgi ctrl, E coli WT exp, PostGolgi yeast)
Cc1[nH]c2ccccc2c1C1(O)C(=O)N(C(C)C)c2ccccc21 (stereo not drawn)	none (no result: tolC growth inh)
CCN(CC)c1ccc(C2NCC(c3ccc([N+](=O)[O-])cc3)O2)cc1 (stereo not drawn)	none (no result: tolC growth inh, PostGolgi ctrl, E coli WT exp, PostGolgi yeast)
O=C(Nc1ccc(NC(=O)c2sc3ccccc3c2Cl)cc1Cl)c1ccco1	none (no result: tolC growth inh, Cav3 T inh)
CCCCCCCCn1c(N2CCN(c3cccc(Cl)c3)CC2)nc2c1c(=O)[nH]c(=O)n2C	none (no result: tolC growth inh)
COc1cc(NC(=O)CN(c2ccc(C)cc2)S(=O)(=O)c2c(C)nn(C)c2C)cc(OC)c1	none
CN(c1ccc(O)cc1)c1nc(-c2ccccc2)cs1	tolC growth inh 98 (no result: PostGolgi ctrl, E coli WT exp, Cav3 T inh, PostGolgi yeast)
CCOc1ccc(CC(=O)Nc2sc(Cc3ccccc3)cc2C(N)=O)cc1OCC	none (no result: tolC growth inh)
CCCc1nc(NCc2ccccn2)c2nnn(Cc3ccccc3F)c2n1	PostGolgi ctrl 100 (no result: tolC growth inh, Cav3 T inh)
O=C(C1CCCN(S(=O)(=O)c2ccc(F)cc2)C1)N(Cc1cccs1)C1CC1 (stereo not drawn)	Cav3 T inh -4.1
COc1ccc(N2C(=O)CC(NCc3ccc(F)cc3)C2=O)cc1 (stereo not drawn)	none (no result: tolC growth inh, PostGolgi ctrl, E coli WT exp, PostGolgi yeast)
CCC(=O)N1CCCc2cc(S(=O)(=O)N3CCN(c4ccccn4)CC3)ccc21	none
CCCn1c(SCC(=O)c2ccc(CC)cc2)n[nH]c1=O	none (no result: tolC growth inh)
CCc1ccc(N2CC(C(=O)Nc3nnc(CC)s3)CC2=O)cc1 (stereo not drawn)	none (no result: tolC growth inh)
Cc1nc(-c2ccc(Cl)cc2)sc1C1(C)CC(c2ccc(C#N)cc2)=NO1 (stereo not drawn)	none (no result: tolC growth inh, PostGolgi ctrl, E coli WT exp, PostGolgi yeast)
CNc1cc(CSC)nc(SCc2ccc(Cl)cc2Cl)n1	PostGolgi ctrl 39 (no result: tolC growth inh)
COc1ccc(/C=N/NC(=O)c2cccc([N+](=O)[O-])c2)cc1OC(=O)c1ccccc1	PostGolgi ctrl 33 (no result: tolC growth inh)

Screens (PubChem BioAssay)
